# Screening data as filed in PubChem BioAssay.
# GSK3beta inhib: human GSK3beta kinase inhibitors, primary screen, biochemical, cell-free homogeneous, HTS | GST-GSK3beta kinase, ADP-Glo luminescence, 60 min; active compounds read low | activity score (negative = inhibition), % at 10 µM | actives 0.038% (n = 300,000) | AID 2097, 2009;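 active means more than half of replicate wells score below -50%, meaning over 50% inhibition versus plate controls; inconclusive means some replicates but at most half score below -50%; inactive means no replicate scores below -50%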
#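 test system = GST-tagged human GSK3beta kinase, cell-free | reagent = 25 µM ATP with peptide substrate | dosing = one dose of 10 µM per compound | schedule = 60 min reaction, RT | detection = luminescent ADP-Glo measurement of ADP formed | control set = DMSO neutral wells and GW8510 at 20 µM as positive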
# STK33 kinase inh: inhibitors of purified STK33 kinase, primary screen, biochemical, ADP-Glo luminescence, homogeneous, cell-free; Serine/threonine-protein kinase 33 (Homo sapiens), Q9BYT3; MBP phosphorylation; inhibition, % at 10 µM; actives 0.073% (n = 320,000); AID 2661, 2010;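 active means inhibition at or above 25%, using the most active replicate where run in duplicate; inactive means inhibition below 25%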
# HSV augment: enhancers of HSV replication in host cells, fold increase, host cell viability. HSV replication augmentation in cells. maximum fold increase. actives 0.005% (n = 220,000). AID 1956, 2009; in the data active means maximum fold increase above about 1.5; inconclusive means no clear call, values can overlap the other calls; tested in PC3 cells
# GSK3A inh: blockers of GSK3A enzyme activity – biochemical, luminescence, cell-free homogeneous, HTS, primary screen; AID 2650, 2010; actives 0.1% (n = 320,000); GSK-3 alpha kinase, ADP-Glo luminescence, 60 min; inhibition, % at 10 µM; Glycogen synthase kinase-3 alpha (Homo sapiens), P49840;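 active means more than half of replicates show inhibition above 20%; inconclusive means some but at most half of replicates above 20% inhibition; inactive means no replicate shows inhibition above 20%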;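 further: GST-tagged GSK-3 alpha with peptide substrate and 25 µM ATP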
# Target sequence (P49840 whole entry, looked up): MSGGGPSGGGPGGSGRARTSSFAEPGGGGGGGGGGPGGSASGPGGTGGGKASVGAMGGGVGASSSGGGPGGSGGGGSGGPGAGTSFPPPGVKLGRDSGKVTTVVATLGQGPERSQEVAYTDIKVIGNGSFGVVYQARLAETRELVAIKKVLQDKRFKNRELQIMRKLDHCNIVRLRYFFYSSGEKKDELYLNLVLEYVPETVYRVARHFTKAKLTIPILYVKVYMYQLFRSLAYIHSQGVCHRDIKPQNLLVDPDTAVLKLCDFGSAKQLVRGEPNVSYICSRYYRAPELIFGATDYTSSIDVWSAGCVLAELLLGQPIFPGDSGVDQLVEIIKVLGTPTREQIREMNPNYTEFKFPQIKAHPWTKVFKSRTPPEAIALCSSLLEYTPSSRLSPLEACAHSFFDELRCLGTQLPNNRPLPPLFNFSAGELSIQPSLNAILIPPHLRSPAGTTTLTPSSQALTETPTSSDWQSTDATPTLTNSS
# Hep lipid drop: inhibitors of hepatocyte lipid droplet formation, primary screen, imaging, high-throughput imaging, BODIPY stain; AML12 mouse hepatocytes, oleate lipid droplets; inhibition, % at 6.5 µM; actives 0.4% (n = 240,000); AID 1656, 2009;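 active means lipid droplet intensity inhibited by at least 50%, with more than 500 cells counted; inconclusive means wells with under 300 cells, treated as cytotoxic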
#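 Technique: fluorescence imaging, 20x objective, two fields per well / Assay system: AML12 hepatocytes (mouse) / Measure: % inhibition of lipid droplet signal / Doses: 6.5 µM single-point dosing / Incubation: overnight exposure / Reagent: 100 µM oleic acid challenge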
# Rce1 inh: yeast Rce1p protease inhibitors, primary screen, biochemical, fluorescence, cell-free homogeneous; CAAX prenyl protease 2 (Saccharomyces cerevisiae (strain ATCC 204508 / S288c)), Q03530; yeast membranes, quenched prenylated peptide cleavage fluorescence; calls only; actives 0.27% (n = 290,000); AID 2563, 2010;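 active means fall in fluorescence gain of 50% or more versus controls, with final raw signal at or below 3038400; inconclusive means same 50% fall but final raw signal above 3038400; inactive means fall in fluorescence gain under 50%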
# Lipid drop inh: hepatocyte lipid droplet accumulation inhibitors, confirmation, imaging, AML12 mouse hepatocytes, single concentration, high-content; shares compounds with Hep lipid drop; BODIPY lipid droplet imaging; droplets induced with 100 µM oleic acid; inhibition, % at 5.2 µM; actives 65% (n = 870); AID 463183, 2010;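 active means inhibition of lipid droplet metric at least 50%, with more than 300 cells in each of four replicates; inconclusive means wells under 300 cells, flagged as toxic or low count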
# AML12 tox img: AML12 hepatocyte cytotoxicity, counter-screen for hepatic lipid droplet formation project, imaging, DAPI nuclear morphology imaging. shares compounds with Hep lipid drop. AML12 mouse hepatocytes; active compounds read high; cells fed 100 µM oleate overnight. z-score at 5 µM. actives 3% (n = 870). AID 463200, 2010; in the data active means z-score above about 6.3;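 further: compound exposure lasted overnight at 37 °C before fixation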
# AML12 tox ATP: AML12 hepatocyte cytotoxicity, confirmation, cytotoxicity control for hepatic lipid droplet formation project, cell-based, single concentration; shares compounds with Hep lipid drop; AML12 mouse hepatocyte viability, ATP luminescence; cells loaded with 100 µM oleic acid; cytotoxicity, % at 50 µM; 530 tested, under 10 active;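 active means cytotoxicity above 50% in each of four replicates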;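 further: compound exposure lasted overnight at 37 °C before the ATP read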
# Hits are given with their value; 0 = inactive; ? = inconclusive; - = no result shown; + = active, no number. Sampled rows, rich in hits. Any-hit rate of the full collection: about 0.7%.
SMILES,GSK3beta inhib,STK33 kinase inh,HSV augment,GSK3A inh,Hep lipid drop,Rce1 inh,Lipid drop inh,AML12 tox img,others
NS(=O)(=O)c1ccc(CCNC(=O)c2ccc3ccccc3n2)cc1,0,0,0,0,0,+,-,-,
CC(C)(C)c1cc(NC(=O)Nc2ccc(Cl)cc2Cl)no1,0,0,0,0,50,0,0,0,
CCOC(=O)c1cc(NC(=O)N(C)C2CCCCC2)c(C)nc1C,0,0,-,0,54.4,0,80.6,0,AML12 tox ATP=0
CC(C)c1c(C(=O)N/N=C/c2cccs2)nnn1-c1nonc1N,0,0,-,0,0,0,-,-,
COc1ccc(N2C(=O)C(CC(N)=O)N(NC(=O)CCc3ccccc3)C2=O)cc1 (stereo unspecified),0,0,0,0,0,0,-,-,
COc1cc(C(=O)Nc2cc3c(cc2N2CCCCC2)n(C)c(=O)n3C)cc(OC)c1OC,0,0,-,0,0,0,-,-,
COc1ccc(/C=N\Nc2ccc([N+](=O)[O-])cc2[N+](=O)[O-])c(C(=O)O)c1OC,0,0,0,0,0,0,-,-,
O=C(NCCCN1CCCCC1)c1ccc(CS(=O)c2ccc(F)cc2)o1 (stereo unspecified),0,0,-,0,0,0,-,-,
O=C(CC1OC(=O)c2ccccc21)Nc1cc(S(=O)(=O)N2CCOCC2)ccc1OCC(F)(F)F (stereo unspecified),0,0,-,0,-,0,-,-,
O=C1C(Nc2ccccc2)=C(N2CCCCC2)C(=O)c2ccccc21,0,0,0,0,-,0,-,-,
Cc1c(NC(=O)COC(=O)CSc2ccc([N+](=O)[O-])cc2)c(=O)n(-c2ccccc2)n1C,-,0,-,0,-,-,-,-,
COc1ccc(C[C@H]2CN3C(=NC[C@H]3Cc3ccccc3)N2CCNC(=O)c2ccc(C)c(Br)c2)cc1,0,0,0,0,54,0,0,0,
C#CCOCCOCCOCCNc1nc(N2CCN(C(=O)CCCCCCCCCCNC(=O)[C@H]([C@@H](C)CC)n3cc(CCCCN=C(N)N)nn3)CC2)nc(N2CCN(C(=O)CCCCCCCCCCNC(=O)[C@H](CCCCN)n3cc(C[C@@H](C)CC)nn3)CC2)n1,-,29.6,-,0,-,-,-,-,
CCCCOc1ccc(NC(=O)Cn2c(=O)ccc3c(C)cc(C)nc32)cc1,0,0,0,0,66,0,91,0,AML12 tox ATP=0
O=C(Oc1cccc(/C=N/Nc2nc(Nc3ccccc3)nc(N3CCOCC3)n2)c1)c1ccco1,0,0,0,0,120,0,0,13,
Cc1cc(=O)oc2cc(OCC(=O)NC3CCN(Cc4ccccc4)CC3)c(Cl)cc12,0,0,-,0,62.9,0,0,0,
CCN(CC(=O)NCc1ccc(Cl)cc1)C(=O)CCOc1ccc(C)cc1,0,0,-,0,-,0,-,-,
CCc1cc2c(=O)c(-c3ccc4c(c3)OCCO4)c(C)oc2cc1OS(C)(=O)=O,0,0,0,0,0,0,-,-,
CC(C)n1cnc2c(Nc3cccc(Cl)c3)nc(NCCCO)nc21,0,66,0,0,0,0,-,-,
CCOC(=O)c1ccc(NC(=O)CCOc2ccc(C)cc2)cc1,0,0,0,0,65.6,0,89.7,0,AML12 tox ATP=0
CCOc1ccc(N2C(=O)C3Sc4[nH]c(=O)sc4C(c4ccc(OC)c(OC)c4)C3C2=O)cc1 (stereo unspecified),0,0,0,0,0,0,-,-,
Cc1cc(C(F)(F)F)nc(SCC(=O)Nc2c(C)n(C)n(-c3ccccc3)c2=O)n1,0,0,-,0,0,0,-,-,
Nc1ccc2nc(Cc3ccccc3)[nH]c2c1,0,0,0,0,54.1,0,0,0,
O=C(Nc1cccc(Br)c1)c1cccc(OC(=S)N2CCOCC2)c1,0,0,-,0,59.4,-,95.2,0,AML12 tox ATP=0
Cc1cc(N)c2cc(NC(=O)/C=C/c3ccccc3Cl)ccc2n1,0,0,0,0,0,+,-,-,
SMILES,GSK3beta inhib,STK33 kinase inh,HSV augment,GSK3A inh,Hep lipid drop,Rce1 inh,Lipid drop inh,AML12 tox img,others
C#CC(=O)N(c1ccc(OC)cc1OC)C(C(=O)NC1CCCC1)c1cccs1 (stereo unspecified),0,0,0,0,122.6,-,-,-,
CN(CC(=O)NCCCc1ccccc1)S(=O)(=O)c1ccc(Br)cc1,0,0,-,0,0,0,-,-,
CCOc1ccc(-n2c(SCC(=O)Nc3ccc(CC)cc3)nc3n[nH]c(C)c3c2=N)cc1,0,0,0,-,51,0,0,0,
CNCCCOc1ccc(C(C)(C)c2ccccc2)cc1,0,-,-,-,0,0,-,-,
COc1ccc(NC(=O)c2c[nH]n3c(=O)cc(C4CCN(C(=O)OC(C)(C)C)CC4)nc23)cc1Cl,0,0,0,0,0,0,-,-,
N#Cc1c2n(c3c(=O)[nH]cnc13)CCCC2,0,0,0,0,-,0,-,-,
C#CCOCCOCCOCCNc1nc(N2CCN(C(=O)CCCCCCCCCCNC(=O)[C@H](CCCCN)n3cc(CCO)nn3)CC2)nc(N2CCN(C(=O)CCCCCCCCCCNC(=O)[C@H](CCCN=C(N)N)n3cc(C[C@@H](C)CC)nn3)CC2)n1,-,0,-,0,-,-,-,-,
COc1ccc(-c2nc(NC(=O)Cn3cnnn3)sc2C)cc1,0,0,0,0,0,0,-,-,
COc1ccccc1NC1=C(N2CCCCC2)C(=O)c2ccccc2C1=O,0,0,0,0,68.9,0,0,0,
Cc1cc(C)n(-c2nc(N(c3ccccc3)c3ccccc3)nc(-n3nc(C)cc3C)n2)n1,0,0,0,0,57.3,0,69.0,0,AML12 tox ATP=92.9
O=C(c1ccc2c3n(nc2c1)-c1ccc(Cl)cc1CO3)N1CCOCC1,0,0,0,0,-,0,-,-,
COc1ccc(C[C@H]2CN3C(=NC[C@@H]3Cc3ccccc3)N2CCNC(=O)c2ccc(C)c(Br)c2)cc1,0,0,0,0,0,0,-,-,
CCOc1ccccc1-c1cc(C(=O)N/N=C/c2ccc(O)c(OC)c2)c2ccccc2n1,0,0,0,0,50,0,72,0,AML12 tox ATP=0
CCC(C)NCCOc1ccc(C(C)(C)c2ccccc2)cc1 (stereo unspecified),0,0,0,0,51.2,0,0,0,
Cc1ccccc1Oc1ccccc1N,0,0,0,0,0,0,-,-,
CC1=C(/C=N/Nc2ccc([N+](=O)[O-])cc2[N+](=O)[O-])C(C)(C)CCC1,0,0,0,0,72,0,115,0,AML12 tox ATP=0
Cc1ccsc1/C=N/Nc1ncnc2nc[nH]c12,0,0,0,0,0,0,-,-,
COc1cc(NC(=O)c2oc3ccccc3c2C)ccc1NC(=O)c1ccco1,0,0,-,0,102,0,111,0,AML12 tox ATP=0
Cn1c(=O)cc(SCC(=O)NCCC2=CCCCC2)c2ccc(Cl)cc21,0,0,0,0,0,0,-,-,
